Reference: PMC10720030 (ACS Omega, 2023)
“And” between values parts separate entries of the source, which are not always exact repeats. Identical values can stand only once. Like-named read-outs stand apart in the source and are kept apart here.

How the values were obtained:
[1] = system: breast MCF-7 cancer cells; experiment: Cytotoxicity using the MTT assay, MCF-7; assay type: cell-based; settings: for inhibition at 100 µM: read-out: % of cell inhibition ± SD at [100 μM], MCF7
Summary of the method: (§1)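 MTT viability; cells grown with 10% FBS and 1% penicillin–streptomycin, exposed next day to five concentrations (0.01, 0.1, 1, 10, 100) for 48 h. MTT dye added for 3 h, then viability calculated against untreated control. IC50 taken from dose–response curve; mean ± SD of three independent triplicates (n = 3).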

[2] = system: liver HepG2 cancer cells; experiment: Cytotoxicity using the MTT assay, HepG2; assay type: cell-based; settings: for inhibition at 100 µM: read-out: % of cell inhibition ± SD at [100 μM], HepG2
Summary of the method: as §1

[3] = target: PIM-1 kinase (Homo sapiens, UniProt P11309); experiment: PIM-1 kinase inhibitory assay; assay type: biochemical; settings: for % of kinase inhibition, PIM-1 kinase: concentration not given
Chain of PIM-1 kinase (P11309 whole entry): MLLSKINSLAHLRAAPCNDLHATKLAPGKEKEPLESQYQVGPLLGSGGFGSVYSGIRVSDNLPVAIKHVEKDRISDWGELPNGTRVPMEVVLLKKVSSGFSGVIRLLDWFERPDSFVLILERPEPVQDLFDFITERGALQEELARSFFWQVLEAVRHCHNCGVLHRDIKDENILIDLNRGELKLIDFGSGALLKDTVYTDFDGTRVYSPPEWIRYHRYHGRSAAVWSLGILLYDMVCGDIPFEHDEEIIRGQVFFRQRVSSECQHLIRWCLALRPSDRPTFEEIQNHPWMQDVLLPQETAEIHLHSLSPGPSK

[4] = system: MCF-7 cells; experiment: DNA content-flow cytometry cell cycle analysis; assay type: cell-based; settings: MCF-7, treated at IC50, 48 h; control 29.12%
[5] = system: Solid Ehrlich carcinoma (SEC); experiment: In vivo antitumor activity in SEC-bearing mice; parameters: species or system Swiss albino mice; settings: 5 mg/kg I.P.; for tumor weight: n = 6, SEC control 198.5 ± 10.6; for tumor volume: n = 6, SEC control 274.8 ± 16.6
[6] = system: MCF-10A normal cells; experiment: Cytotoxicity using the MTT assay, MCF-10A; assay type: cell-based; settings: Homo sapiens, read-out: IC50 ± SD, MCF-10A
Summary of the method: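 Normal breast cells run in MTT viability assay. IC50 derived from dose–response curve; values are mean ± SD of three independent triplicate experiments (n = 3).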

[7] = system: MCF-7 cells; experiment: Wound-healing assay; assay type: cell-based
[8] = system: MCF-7 cells; experiment: Autophagy evaluation using acridine orange flow cytometry; assay type: cell-based; settings: MCF-7, 48 h, control 32.8 × 10^3
[9] = system: MCF-7 cells; experiment: Annexin V/PI staining flow cytometry; assay type: cell-based; settings: MCF-7, treated at IC50, 48 h
[10] = system: MCF-7; settings: read-out: IC50 against MCF-7; cited from earlier work
[11] = Homo sapiens, HepG2, 48 h, read-out: IC50 ± SD, HepG2, HepG2, MTT, 48 h, n = 3
[12] = read-out: IC50 ± SD, HepG2, HepG2, MTT, 48 h, n = 3
[13] = Homo sapiens, MCF7, 48 h, read-out: IC50 ± SD, MCF7, MCF7, MTT, 48 h, n = 3

| Compound | inhibition at 100 µM ([1]; Homo sapiens, MCF7, 48 h) | inhibition at 100 µM ([2]; Homo sapiens, HepG2, 48 h) | IC50 [3] | % of kinase inhibition, PIM-1 kinase [3] | other results |
| --- | --- | --- | --- | --- | --- |
| Cc1cc(C)c(C#N)c(OCc2n[nH]c(=S)o2)n1 [Compound 2, 4,6-Dimethyl-2-((5-thioxo-4,5-dihydro-1,3,4-oxadiazol-2-yl)methoxy)nicotinonitrile] | 41.9 ± 1.9% | 43.5 ± 1.8% | – | – | – |
| CCOC(=O)CSc1nnc(COc2nc(C)cc(C)c2C#N)o1 [Compound 3, Ethyl 2-((5-(((3-Cyano-4,6-dimethylpyridin-2-yl)oxy)methyl)-1,3,4-oxadiazol-2-yl)thio)acetate] | 55.1 ± 2.1% | 57.8 ± 1.9% | – | – | – |
| Cc1cc(C)c(C#N)c(OCc2nnc(SCc3ccccc3)o2)n1 [Compound 4, 2-((5-(Benzylthio)-1,3,4-oxadiazol-2-yl)methoxy)-4,6-dimethylnicotinonitrile] | 72.1 ± 2.9% | 75.8 ± 2.3% | – | – | – |
| C=CCSc1nnc(COc2nc(C)cc(C)c2C#N)o1 [Compound 5, 2-((5-(Allylthio)-1,3,4-oxadiazol-2-yl)methoxy)-4,6-dimethylnicotinonitrile] | 47 ± 1.4% | 69 ± 2.1% | – | – | – |
| CCCCCSc1nnc(COc2nc(C)cc(C)c2C#N)o1 [Compound 6, 4,6-Dimethyl-2-((5-(pentylthio)-1,3,4-oxadiazol-2-yl)methoxy)nicotinonitrile] | 78.2 ± 2.2% | 79.2 ± 2.2% | 19.4 ± 0.7 nM | 94.3 ± 1.3% | IC50 [2, 11]: 5270 nM; IC50 [2, 12]: 6640 ± 280 nM |
| CC(=O)OC[C@H]1O[C@H](Sc2nnc(COc3nc(C)cc(C)c3C#N)o2)[C@H](OC(C)=O)[C@@H](OC(C)=O)[C@H]1OC(C)=O [Compound 8, 2-((5-(2,3,4,6-Tetra-O-acetyl-α-D-galactopyranosylsulfanyl)-1,3,4-oxadiazol-2-yl)methoxy)-4,6-dimethylpyridine-3-carbonitrile] | 59.8 ± 1.7% | 57.8 ± 1.6% | – | – | – |
| COC(=O)CNC(=O)COc1nc(C)cc(C)c1C#N [Compound 11, Methyl (2-((3-Cyano-4,6-dimethylpyridin-2-yl)oxy)acetyl)glycinate] | 78.6 ± 2.3% | 68.8 ± 1.6% | 42.3 ± 1.1 nM | 90.1 ± 2.7% | IC50 [1, 13]: 730 ± 40 nM |
| Cc1cc(C)c(C#N)c(OCC(=O)N2CCOCC2)n1 [Compound 12, 4,6-Dimethyl-2-(2-morpholino-2-oxoethoxy)nicotinonitrile] | 84.2 ± 2.6% | 85.1 ± 2.1% | 14.3 ± 0.6 nM | 97.5 ± 1.3% | S-phase cell population (%DIP S) [4]: 36.02%; tumor weight [5]: 72.8 mg and 72.8 ± 1.74 mg; tumor volume [5]: 159.2 mm^3 and 159.2 ± 10.1 mm^3; tumor inhibition ratio (TIR %) ([5]; n = 6, TIR % = C – T/C × 100): 42.1% and 42.1 ± 1.0%; IC50 [6]: 52800 ± 2100 nM; wound closure ([7]; MCF-7, after 48 h of treatment, control 95.6%): 71.8%; average L of migration ([7]; MCF-7, time 72 h): 0.32 mm; % closure ([7]; MCF-7, time 72 h, Cont.MCF-7 95.55): 71.85%; migrated cell area ([7]; MCF-7, time 72 h, total area 0.225): 0.161; IC50 [1, 13]: 500 nM; IC50 ([1]; read-out: IC50 ± SD, MCF7, MCF7, MTT, 48 h, n = 3): 510 ± 20 nM; autophagic cell death [8]: 87.6 × 10^3 cells; early apoptosis [9]: 23.18%; increase of apoptosis versus untreated control [9]: 52.2 fold; late apoptosis [9]: 10.25%; total apoptosis ([9]; untreated control 0.64%): 33.43%; IC50 [2, 11]: 6600 nM; IC50 [2, 12]: 5270 ± 200 nM |
| Cc1cc(C)c(C#N)c(OCC(=O)N2CCCCC2)n1 [Compound 13, 4,6-Dimethyl-2-(2-oxo-2-(piperidin-1-yl)ethoxy)nicotinonitrile] | 64.6 ± 1.8% | 56.4 ± 1.4% | 19.8 ± 1.1 nM | 94.9 ± 2.9% | – |
| Cc1cc(C)c(C#N)c(OCC(=O)NCc2ccccc2)n1 [Compound 14, N-Benzyl-2-((3-cyano-4,6-dimethylpyridin-2-yl)oxy)acetamide] | 48.8 ± 1.2% | 35.5 ± 1.1% | – | – | – |
| COc1cccc2c1C(=O)c1c(O)c3c(c(O)c1C2=O)C[C@@](O)(C(=O)CO)C[C@@H]3O[C@H]1C[C@H](N)[C@H](O)[C@H](C)O1 [doxorubicin, reference compound] | 90.2 ± 2.1% | 79.1 ± 2.3% | – | – | tumor weight [5]: 63.4 mg; tumor volume [5]: 112.3 mm^3; IC50 [6]: 15800 ± 630 nM; IC50 [1, 13]: 2140 ± 100 nM; IC50 [2, 11]: 2480 ± 100 nM |
| CS(=O)(=O)CCNCc1ccc(-c2ccc3ncnc(Nc4ccc(OCc5cccc(F)c5)c(Cl)c4)c3c2)o1 [lapatinib] | – | – | – | – | IC50 [10]: 4690 nM |
